CHRM4 antagonist: blocks acetylcholine activation of human M4 receptor; P08173; CHO-hM4 cells, ACh EC80, Fluo-8 calcium fluorescence; inhibition, % at 3 µM; 360,000 tested, 0.73% active; AID 624125;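 active means inhibition above its plate's cutoff, the mean inhibition of sample wells plus 3 SD, cut at about 27% in these data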
M4 ag: agonists of human muscarinic M4 receptor (CHRM4) | P08173 | CHO-K1 hM4/Gqi5, Fluo-8 calcium fluorescence; vehicle 0%, full acetylcholine response 100% | activation, % at 3 µM | 360,000 tested, 0.14% active | AID 624127;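 active means activation above the run mean over all test wells plus 3 SD, cut at about 32% in these data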;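 further: peak over basal fluorescence ratio per well then scaled between controls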
M5 PAM: CHRM5 positive allosteric modulation. CHO-K1 hM5, Fluo-8 calcium, ACh EC20 PAM; 0% = ACh EC20, 100% = ACh EC100. activation, % at 3 µM. 360,000 tested, 0.3% active. AID 624038;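 active means activation above the run cutoff, the mean activation of all test compounds plus 3 SD, cut at about 18% in these data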
Target sequence (P08912 whole entry, looked up): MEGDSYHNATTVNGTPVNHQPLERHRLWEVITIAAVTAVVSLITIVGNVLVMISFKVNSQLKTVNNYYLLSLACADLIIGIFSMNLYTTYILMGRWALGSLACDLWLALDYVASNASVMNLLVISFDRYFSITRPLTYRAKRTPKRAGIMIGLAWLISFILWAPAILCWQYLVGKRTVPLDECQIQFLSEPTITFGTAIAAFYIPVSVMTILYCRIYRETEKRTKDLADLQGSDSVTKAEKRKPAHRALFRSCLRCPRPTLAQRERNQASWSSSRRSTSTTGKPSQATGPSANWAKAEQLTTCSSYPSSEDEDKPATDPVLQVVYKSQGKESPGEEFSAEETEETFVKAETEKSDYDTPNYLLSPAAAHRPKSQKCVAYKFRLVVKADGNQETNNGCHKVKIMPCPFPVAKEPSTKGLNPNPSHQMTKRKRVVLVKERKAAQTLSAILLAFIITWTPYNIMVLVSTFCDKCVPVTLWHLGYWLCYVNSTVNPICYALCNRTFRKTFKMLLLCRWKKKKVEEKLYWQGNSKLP
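Assay system: CHO-K1 hM5 cells / Incubation: Fluo-8 loading 80 min at 37 °C plus 30 min room temperature / Technique: Fluo-8 calcium dye fluorescence, kinetic read / Repeats: single replicate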
CHRM4 PAM: positive allosteric modulators of human muscarinic M4 receptor | P08173 | CHO-K1 hM4/Gqi5, Fluo-8 calcium fluorescence, ACh EC20; 0% = ACh EC20, 100% = maximal ACh | activation, % at 3 µM | 360,000 tested, 0.4% active | AID 624126;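 active means activation above its plate's cutoff, the mean activation of sample wells plus 3 SD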
M5 ag: CHRM5 agonism in calcium assay. P08912. CHO-K1 hM5 cells, Fluo-8 calcium fluorescence; 0% DMSO wells, 100% maximal acetylcholine response. activation, % at 3 µM. 360,000 tested, 0.19% active;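 active means activation above the run's mean over test compounds plus 3 SD, cut at about 23% in these data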;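 further: signal is peak over basal fluorescence ratio across the kinetic read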
CHRM5 antagonist: CHRM5 antagonism in calcium assay. P08912. CHO-hM5 cells, Fluo-8 calcium fluorescence, ACh EC80. inhibition, % at 3 µM. 360,000 tested, 0.59% active. AID 624040;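 active means inhibition above a per-plate cutoff, the mean of that plate's test compounds plus 3 SD, cut at about 27% in these data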
Large screens that a line does not name were inactive. A selection: hits, their analogues and other compounds. The true share with any hit is near 1.8%.

COc1ccccc1CN1C[C@@H]2C[C@@H](c3ccc(Cl)cc3)N3CCC[C@@]23C1=O	none
Cc1cc(C)nc(/N=C(\N)N(Cc2ccccc2)Cc2ccccc2)n1	CHRM4 antagonist 39, CHRM5 antagonist 92
O=C(CCc1nnc2n(Cc3ccc(F)cc3)c(=O)c3ccccc3n12)NCCCN1CCOCC1	none
O=C(c1ccc(Br)o1)N1CCN(C23CC4CC(CC(C4)C2)C3)CC1	CHRM4 antagonist 30.8
COc1ccccc1NC(=O)c1cc(S(=O)(=O)N2CCCCCC2)ccc1F	M4 ag 34.3, M5 PAM 24.3, CHRM4 PAM 30.0
O=C(CC1C(=O)NCCN1Cc1cccc(F)c1)NCCCN1CCCC1=O (stereo unspecified)	none
Cc1cc(C(=O)N/N=C2/CC(C)CC(C)(C)C2)c(C)o1 (stereo unspecified)	CHRM4 PAM 26
O=C(C=Cc1ccccn1)c1ccccc1O	none
CCCCS(=O)(=O)/C=C\C=C/S(=O)(=O)CCCC	CHRM4 antagonist 37
Cc1n[nH]c(=O)nc1NC(C)c1ccccc1 (stereo unspecified)	CHRM4 antagonist 27.5
CN(C)CCOc1ccc2c(c1)Sc1ccccc1CC2=O	none
O=C(COC(=O)c1ccccc1NS(=O)(=O)c1ccc(Cl)cc1)NCc1ccccc1	CHRM4 PAM 21.3
CC(=O)NC(c1ccc(F)c(F)c1)c1nc(-c2ccc3c(c2)OCO3)cs1 (stereo unspecified)	none
COc1cccc(S(=O)(=O)N(C)C[C@@H]2OCc3cnnn3CCCC(=O)N([C@H](C)CO)C[C@@H]2C)c1	none
CCCOc1ccc(C(=O)NC(=S)NNC(=O)c2c(-c3ccccc3)noc2C)cc1	M4 ag 32.2
CCn1c(Cl)c(C=O)s/c1=N\S(=O)(=O)c1ccccc1	CHRM4 antagonist 74, CHRM5 antagonist 33
Cc1ccc(CNC(=O)CN(C)S(=O)(=O)c2ccc(F)cc2)cc1	M5 PAM 20
CCOc1ccccc1NC(=O)CSc1nnc(NC(=O)c2ccco2)s1	CHRM4 PAM 21.8
COc1ccc(NC(=S)NCCc2ccc(S(N)(=O)=O)cc2)c(OC)c1	CHRM5 antagonist 27
Cc1ccccc1OCCCN1C(=O)C(=O)c2cccc(C)c21	M5 ag 26
O=C(NNc1ccc(F)cc1F)c1c(F)cccc1Cl	none
Cc1ccccc1NC(=O)Cc1nnc(SCC(=O)NC2=NCCS2)n1C	none
COc1ccccc1N1C(=O)CC(N2CCN(c3ccc([N+](=O)[O-])cc3)CC2)C1=O (stereo unspecified)	none
NC(c1csc(NC(=O)c2cccc(OC(F)(F)F)c2)n1)c1ccccc1Cl (stereo unspecified)	none
COCCN(C(=O)COC(=O)c1cc2ccccc2cc1O)c1c(N)n(Cc2ccccc2)c(=O)[nH]c1=O	none
CCN(CC)C(=O)Cn1cc(C(=O)C(=O)N(C)C2CCN(C)CC2)c2ccccc21	CHRM4 PAM 17
COc1cccc(NC(=O)CN(C)C(=O)C(C)Sc2ccccc2)c1 (stereo unspecified)	none
CC1=CC(C/C(C)=C/COc2ccc3ccc(=O)oc3c2)OC1=O (stereo unspecified)	CHRM4 PAM 35
CCOCc1nnc(NC(=O)c2cc(OC)c(OC)cc2[N+](=O)[O-])s1	CHRM4 PAM 22
CC(=O)Nc1cccc(Oc2nc(NCCN(C)C)nc3ccsc23)c1	none
COc1cc2[nH]c(C(=O)N3CC(C)OC(C)C3)cc2c(OC)c1OC (stereo unspecified)	none
COc1ccc(NC2=CC(c3cccc(OC)c3)N(c3ccc(OC)cc3)C2=O)cc1 (stereo unspecified)	CHRM5 antagonist 50
Oc1cc2c(cc1O)[C@H]1c3ccc(O)c(O)c3OC[C@@]1(O)C2	none
CN(C)CCNC(=O)c1cccc(S(=O)(=O)Nc2ccc(F)cc2)c1	none
COc1ccc(NC(=O)c2ccc(NC(=O)COC(=O)c3cnc(C)cn3)cc2)cc1	none
C=C(C)COc1ccc(-c2ncncc2-c2ccccc2)c(O)c1	none
CS(=O)(=O)N(Cc1ccc(C(=O)NN=C2CCCCCC2)cc1)c1ccccc1	M5 PAM 25
CC(C)NC(=O)c1cc(C2CCCCN2C(=O)c2ccc(C(C)C)cc2)on1 (stereo unspecified)	none
Cc1occc1C(=O)NC(C)CCc1ccccc1 (stereo unspecified)	none
CC(C)Nc1ccc(C(CC(N)=O)NC(=O)c2ccccc2)cc1[N+](=O)[O-] (stereo unspecified)	none
CCOc1ccc2cc(S(=O)(=O)N3CCN(C)CC3)ccc2c1	CHRM4 PAM 15
COc1ccc(OC)c(-c2cc(C(=O)N3CCN(c4ncccn4)CC3)c3ccccc3n2)c1	CHRM5 antagonist 31
Cc1cc(C)n(-c2nc3c(c(=O)[nH]c(=O)n3C)n2CC(O)COc2ccc(Cl)cc2Cl)n1 (stereo unspecified)	M5 PAM 21.5
CN(C)c1ccc(CNCc2cccnc2)cc1	none
COC(=O)/C=C1\OCc2ccc(C)cc21	M5 PAM 18.5
N#C/C(=N\Nc1ccc(S(=O)(=O)N2CCc3ccccc32)cc1)C(N)=S	none
CCN(CC)CC#CC(OC)(c1ccccc1)c1ccccc1	CHRM4 antagonist 57, CHRM5 antagonist 96
OCCN1CCN(CCCN2c3ccccc3CCc3ccccc32)CC1	none
OC(c1ccc(Cl)c(Cl)c1)c1ncc(-c2ccccc2C(F)(F)F)[nH]1 (stereo unspecified)	none
CC1CC(C)CN(c2ncc3c(n2)CC(c2ccc(Cl)cc2)CC3=O)C1 (stereo unspecified)	M5 PAM 39
CC(C)Nc1nc(Nc2ccc(Cl)cc2F)c2sccc2n1	none
COCCN(C(=O)C1CC(=O)N(Cc2ccc(C)cc2)C1)c1c(N)n(CC(C)C)c(=O)[nH]c1=O (stereo unspecified)	none
CC(OC(=O)Cc1n[nH]c(=O)c2ccccc12)C(=O)Nc1ccc(Cl)cn1 (stereo unspecified)	M5 PAM 19.2
CC1C(=O)N(Cc2cn(CCC3OCCCO3)nn2)CCS(=O)(=O)N1Cc1ccc(-c2ccc(F)cc2)cc1 (stereo unspecified)	none
CCNC(=O)C1(C)CCCN(Cc2ccc3ccccc3c2Br)C1 (stereo unspecified)	CHRM4 antagonist 35
CCCn1c(SCC(=O)Nc2cccc(F)c2)nc(O)cc1=O	CHRM4 antagonist 26.8, M4 ag 41.1, CHRM5 antagonist 34.1
CC(C)Nc1ccc(C(CC(N)=O)NC(=O)c2ccc(Br)cc2)cc1[N+](=O)[O-] (stereo unspecified)	M5 PAM 19.9
CCc1c(-c2ccccc2)ncn1Cc1cccc(-c2ccccc2)c1	CHRM5 antagonist 27
Oc1cnn(-c2ccccc2)c1	CHRM4 PAM 31

Bioassay records (PubChem BioAssay)
